Screening data from PubChem BioAssay.
An excerpt weighted towards active compounds, which were near 2% of everything screened.
SR-BI DiI inh: inhibitors of SR-BI mediated HDL lipid uptake, primary screen, ldlA[mSR-BI] cells, fluorescence, single point; Scavenger receptor class B member 1 (Mus musculus), Q61009; ldlA[mSR-BI] CHO cells, DiI-HDL uptake fluorescence, 3 h; inhibition, % at 12.5 µM; hit rate 0.96% among 320,000;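 active = mean replicate inhibition of at least 70% and a set share of replicates each scoring 70 or more; inconclusive = meets just one of the two criteria; inactive = fails both criteria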;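 note: 0% = median of neutral control wells and 100% = median of positive control wells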
dFosB act: activators of delta FosB homodimer, primary screen, biochemical, fluorescence polarization, TAMRA-CDK5 oligo, single point; Protein FosB (Mus musculus), P13346; purified delta FosB; percent of positive-control signal above neutral wells; activation, % at 25 µM; hit rate 0.99% among 340,000; AID 493131, 2011;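 active = mean activation above about 17%, with every replicate also reaching it, limit read from the data, passing the limit was not always enough; inconclusive = only one of the two conditions met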
CDK5 p35 inh: inhibitors of human CDK5/p35 kinase, primary screen, biochemical, single concentration | Cyclin-dependent kinase 5 (Homo sapiens) + Cyclin-dependent kinase 5 activator 1 (Homo … | Recombinant CDK5/p35, ADP-Glo luminescence, 60 min | inhibition, % at 10 µM | hit rate 0.01% among 330,000 | AID 488839, 2010;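 active = highest replicate inhibition of at least 50% and at least 75% of replicates reaching 50%; inconclusive = only one of the two criteria met; inactive = both criteria failed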;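 note: plate controls were DMSO neutral control for no effect and GW8510 at 10 µM for full effect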
Target sequence (Q00535 whole entry, looked up): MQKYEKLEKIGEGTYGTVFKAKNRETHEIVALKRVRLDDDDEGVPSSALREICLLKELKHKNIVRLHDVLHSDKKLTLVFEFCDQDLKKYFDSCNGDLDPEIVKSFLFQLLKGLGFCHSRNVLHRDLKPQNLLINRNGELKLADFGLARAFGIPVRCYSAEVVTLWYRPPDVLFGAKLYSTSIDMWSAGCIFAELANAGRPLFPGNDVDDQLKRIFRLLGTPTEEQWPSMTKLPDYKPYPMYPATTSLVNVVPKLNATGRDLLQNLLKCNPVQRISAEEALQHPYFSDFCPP
Target sequence (Q15078 whole entry, looked up): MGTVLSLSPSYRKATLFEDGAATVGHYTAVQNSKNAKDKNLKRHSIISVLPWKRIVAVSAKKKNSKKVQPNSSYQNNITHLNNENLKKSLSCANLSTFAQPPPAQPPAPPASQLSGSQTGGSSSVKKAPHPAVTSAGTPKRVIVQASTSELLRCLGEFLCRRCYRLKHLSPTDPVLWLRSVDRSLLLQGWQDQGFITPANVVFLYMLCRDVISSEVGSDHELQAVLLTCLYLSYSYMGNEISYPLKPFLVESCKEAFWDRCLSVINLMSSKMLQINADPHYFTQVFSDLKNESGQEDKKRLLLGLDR
SR-BI DiI-HDL act: activators of SR-BI mediated DiI-HDL uptake, primary screen, ldlA[mSR-BI] CHO cells, DiI fluorescence. 3 h; 100 = double the neutral-control signal. activation, % at 12.5 µM. hit rate 0.096% among 320,000;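 active = mean replicate activation of at least 60% and every replicate at or above 60%; inconclusive = mean or all-replicate condition met, but not both; inactive = mean below 60% and not all replicates reaching 60%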;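 note: 0% = median plate neutral-control signal and 100% = twice that signal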
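Material: SR-BI-overexpressing, LDLR-lacking CHO cells | Dosing: Single compound concentration, delivered by pin transfer | Probe or stimulus: Labelled HDL, 10 µg/mL | Signal: Bottom-read cell fluorescence after medium removal, ex 550/em 595 nm | Schedule: 3 h, 37 °C | Evaluation: HDL uptake via cellular fluorescence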
Numbers without * were called inactive; i = inactive; ? = inconclusive; / = no result given.

SMILES	SR-BI DiI inh	dFosB act	CDK5 p35 inh	SR-BI DiI-HDL act
CC1CCCC(NC(=O)COC(=O)CCC(=O)c2ccc(F)cc2)C1C (stereo not drawn)	-3	2	-1	3
O=C(Nc1cccnc1)c1ccc(COc2ccccc2Br)o1	5	0	1	-5
C/C(=N\NC(=O)CSCc1ccc(Cl)cc1)c1ccc(NC(=O)c2ccccc2)cc1	?	-9	-2	-72
Cc1ccccc1OCC(=O)NC(=S)Nc1ccc(N2CCOCC2)c(Cl)c1	i	-4	0	867*
O=C(NCc1cccnc1)C1CC(c2ccc(Cl)c(Cl)c2)=NO1 (stereo not drawn)	-19	1	1	19
COc1ccc(/C=N\NC(=O)c2ccc(-c3ccccc3)cc2)c(OC)c1OC	75*	3	0	/
Cc1cc(NC(=O)C2CCCCC2)n(-c2nc3ccccc3[nH]2)n1	58	-15	1	-58
CC1=C(/C=C/C(C)=N\NC(=O)c2ccncc2)C(C)(C)CCC1	87*	-1	0	-87
CC1CCC2C(=O)N(c3cccc(C(=O)Nc4ccccc4Cl)c3)C(=O)C2C1 (stereo not drawn)	-6	-8	0	6
CNc1nc2ccccc2n1CC(=O)c1ccccc1	-2	-4	0	2
COCCCNc1nc2cc(OC)c(OC)cc2c2nc(-c3ccccc3)nn12	86*	-18	1	-86
COc1ccc(-c2csc(C3=C(O)CN(C(C)C)C3=N)n2)cc1OC	84*	-11	-8	-84
CCOc1ccc2oc(C(=O)NNC(=O)c3ccccc3O)c(C)c2c1	131*	16	-1	-131
Cc1nc(N2CCC(C)CC2)c2nnn(Cc3ccccc3)c2n1	81*	-3	-3	-81
COc1ccc(Cl)cc1NC(=O)Nc1cccc([N+](=O)[O-])c1C	78*	0	-3	-78
Cc1onc(-c2c(F)cccc2Cl)c1C(=O)Nc1cccc(S(=O)(=O)NC2=NCCC2)c1	-5	-5	-1	5
Cc1ccc(S(=O)(=O)n2cnc3ccccc32)cc1[N+](=O)[O-]	-13	-5	1	13
Cc1ccc(/C=N/Nc2cc(C)nc(NCc3ccccc3)n2)cc1	9	55*	2	-9
Cc1nn(Cc2ccc(Cl)c(Cl)c2)c(C)c1NC(=O)c1cc(-c2ccc3c(c2)OCO3)on1	13	-11	2	-13
Cc1cc(C)c2nc(-c3ccccn3)cc(C(=O)NCCc3ccc(S(N)(=O)=O)cc3)c2c1	44	4	1	-44
Oc1c(Cl)cc(Cl)cc1/C=N/NC(=S)NC1CC2C=CC1C2 (stereo not drawn)	98*	-11	1	-98
Cc1cc(C)cc(OCc2nnc(SCC(=O)N3CCN(c4ccccc4)CC3)o2)c1	79*	-13	-1	-79
CCN1/C(=C/C(C)=C/c2sc3ccccc3[n+]2CC)Sc2ccccc21	/	507*	25	/
S=P(N1CC1)(N1CC1)N1CC1	-13	1	1	13
CN(C)C1=C(Cl)C(=O)N(c2ccc(Cl)c(Cl)c2)C1=O	/	24*	0	/
SMILES	SR-BI DiI inh	dFosB act	CDK5 p35 inh	SR-BI DiI-HDL act
Nc1nnnn1CC(=O)N/N=C/c1cc([N+](=O)[O-])ccc1Cl	-33	2	3	33
COc1ccc(NS(=O)(=O)c2cc(NC(=O)c3ccccc3)ccc2N2CCOCC2)cc1	11	-6	-7	-11
COc1ccc(S(=O)(=O)N(C)C[C@H]2Oc3c(NC(=O)Nc4ccccc4)cccc3C(=O)N([C@H](C)CO)C[C@@H]2C)cc1	12	-27	1	-12
CCN(CC)c1ccc(C(=O)N/N=C/c2ccccc2OC(F)F)cc1	86*	4	0	-86
C=C(C)CNC(=S)N/N=C/c1ccco1	7	4	-3	-7
COc1cccc(/C=N/NC(=O)N/N=C/c2cccc(OC)c2O)c1O	83*	-4	-2	-83
CCCC(=O)Nc1sc(C)c(C)c1C(=O)Nc1cccc(C)c1	72*	-3	-2	-72
Cc1ccc(C(CC(N)=O)c2ccco2)cc1 (stereo not drawn)	-71	0	-3	71*
CC(C)N1CCc2c(sc(NC(=O)c3ccc(S(=O)(=O)N4CCc5ccccc54)cc3)c2C(N)=O)C1	-35	55*	-2	35
